Measured values from ChEMBL document CHEMBL1817610, “Synthesis and SAR requirements of adamantane-colchicine conjugates with both microtubule depolymerizing and tubulin clustering activities” (Bioorg Med Chem, 2011).
Calls of active or inactive are those of the source. The rule behind the calls is not given here.

Key:
A549 [1] = test: Cytotoxicity against human A549 cells after 24 hrs by MTT assay; type: functional, cell-based; details: A549, 24 h
Outline: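 A549 cells kept in DMEM with 10% FBS and 1% penicillin/streptomycin at 37 °C, 5% CO2, then seeded at 3 × 10³ per well. Exposure 24 h to test agents at 1–12000 nM (DMSO stocks; 0.4% DMSO negative control), 8 wells per concentration. Surviving cells counted by colorimetric MTT (5 mg/mL in PBS). EC50 averaged over three to six experiments.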

A549 [2] = test: Effect on microtubule network in human A549 cells assessed as microtubule depolymerization and tubulin clustering at 1 uM after 8 hrs by immunofluorescence microscopic analysis; type: functional, cell-based
Outline: (§1)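 A549 cells grown on 11 mm glass coverslips at 2 × 10⁴ cells each. Exposure to compounds at 1 and 5 µM for 8 h at 37 °C, 5% CO2, with 0.5% DMSO as negative control. Cells fixed in 4% paraformaldehyde and stained with mouse monoclonal anti-α-tubulin, then Alexa Fluor488 goat anti-mouse IgG (1:200). Fluorescence microscopy, effect scored semi-quantitatively by '+' grades.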

A549 [3] = test: Effect on microtubule network in human A549 cells assessed as microtubule depolymerization at 1 uM after 8 hrs by immunofluorescence microscopic analysis; type: functional, cell-based; outline: as §1
Bos taurus = species on record: Bos taurus; test: Inhibition of bovine brain tubulin polymerization after 1 hr
Outline: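 Purified bovine brain tubulin polymerized with 10% DMSO present and test agent at 10 µM. Incubation 1 h, then preparations examined by Allen video-enhanced microscopy.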

A549 [4] = test: Effect on microtubule network in human A549 cells assessed as microtubule depolymerization and tubulin clustering at 5 uM after 8 hrs by immunofluorescence microscopic analysis; type: functional, cell-based; outline: as §1
A549 [5] = test: Effect on microtubule network in human A549 cells assessed as microtubule binding at 1 uM after 8 hrs by immunofluorescence microscopic analysis; type: functional, cell-based
A549 (Homo sapiens) = test: Effect on microtubule network in human A549 cells assessed as tubulin clustering formation after 8 hrs by immunofluorescence microscopic analysis

Row | SMILES | EC50 (A549 [1]) [nM] | Activity (A549 [2]) | also measured
1 | COc1cc2c(c(OC)c1OC)-c1ccc(OC)c(=O)cc1[C@@H](NC(=O)CCCC(=O)OC1C3CC4CC1CC(OC(=O)[C@H](O)[C@@H](NC(=O)OC(C)(C)C)c1ccccc1)(C4)C3)CC2 (mixture of isomers) | 220 | – | –
2 | COc1cc2c(c(OC)c1OC)-c1ccc(OC)c(=O)cc1[C@@H](NC(=O)CCCCCC(=O)OC(C)C)CC2 | 30 | Active | –
3 | COc1cc2c(c(OC)c1OC)-c1ccc(OC)c(=O)cc1[C@@H](NC(=O)CCCCCC(=O)Oc1ccccc1)CC2 | 5700 | – | Activity (A549 [3]): Active
4 | COc1cc2c(c(OC)c1OC)-c1ccc(OC)c(=O)cc1[C@@H](NC(=O)CCCCCC(=O)OC1C3CC4CC1CC(OC(=O)[C@H](O)[C@@H](NC(=O)OC(C)(C)C)c1ccccc1)(C4)C3)CC2 (mixture of isomers) | 73 | Active | inhibition (Bos taurus): Active; Activity (A549 [4]): Active
5 | COc1cc2c(c(OC)c1OC)-c1ccc(OC)c(=O)cc1[C@@H](NC(=O)CCCCCCC(=O)OC1C3CC4CC1CC(OC(=O)[C@H](O)[C@@H](NC(=O)OC(C)(C)C)c1ccccc1)(C4)C3)CC2 (mixture of isomers) | 2 | Active | –
6 | COc1cc2c(c(OC)c1OC)-c1ccc(OC)c(=O)cc1[C@@H](NC(=O)CCCCCC(=O)OC1CCCCC1)CC2 | 4.8 | Active | –
7 | COc1cc2c(c(OC)c1OC)-c1ccc(OC)c(=O)cc1[C@@H](NC(=O)CCCC(=O)OC1C3CC4CC(C3)CC1C4)CC2 (stereo not given in full) | 200 | – | Activity (A549 [3]): Active
8 | COc1cc2c(c(OC)c1OC)-c1ccc(OC)c(=O)cc1[C@@H](NC(=O)CCCCCCCC(=O)OC13CC4CC(CC(C4)C1)C3)CC2 | 29 | – | –
9 | CC(=O)O[C@H]1C(=O)[C@@]2(C)[C@H]([C@H](OC(=O)c3ccccc3)[C@]3(O)C[C@H](OC(=O)[C@H](O)[C@@H](NC(=O)c4ccccc4)c4ccccc4)C(C)=C1C3(C)C)[C@]1(OC(C)=O)CO[C@@H]1C[C@@H]2O [PACLITAXEL] | 4.6 | – | Activity (A549 [5]): Active
10 | COc1cc2c(c(OC)c1OC)-c1ccc(OC)c(=O)cc1[C@@H](NC(C)=O)CC2 [COLCHICINE] | 27 | – | Activity (A549 [3]): Active
11 | COc1cc2c(c(OC)c1OC)-c1ccc(OC)c(=O)cc1[C@@H](NC(=O)CCCCCC(=O)OC1C3CC4CC(C3)CC1C4)CC2 (stereo not given in full) | 6 | Active | Activity (A549 (Homo sapiens)): Active
12 | COc1cc2c(c(OC)c1OC)-c1ccc(OC)c(=O)cc1[C@@H](NC(=O)CCCCCCCC(=O)OC1C3CC4CC(C3)CC1C4)CC2 (stereo not given in full) | 3800 | Active | –
13 | COC(=O)CCCCCC(=O)N[C@H]1CCc2cc(OC)c(OC)c(OC)c2-c2ccc(OC)c(=O)cc21 | 32 | – | Activity (A549 [3]): Active
14 | COc1cc2c(c(OC)c1OC)-c1ccc(OC)c(=O)cc1[C@@H](NC(=O)CCCCCCCCCCCOC(=O)[C@H](O)[C@@H](NC(=O)OC(C)(C)C)c1ccccc1)CC2 | 41 | Active | –
15 | COc1cc2c(c(OC)c1OC)-c1ccc(OC)c(=O)cc1[C@@H](NC(=O)CCCCCCC(=O)OC1C3CC4CC(C3)CC1C4)CC2 (stereo not given in full) | 5 | Active | –
16 | COc1cc2c(c(OC)c1OC)-c1ccc(OC)c(=O)cc1[C@@H](NC(=O)CCCCC(=O)OC1C3CC4CC(C3)CC1C4)CC2 (stereo not given in full) | 830 | Active | –
17 | COc1cc2c(c(OC)c1OC)-c1ccc(OC)c(=O)cc1[C@@H](NC(=O)CCCCCC(=O)OC13CC4CC(CC(C4)C1)C3)CC2 | 11 | Active | –
